Results published in ChEMBL document CHEMBL5058577, “EUbOPEN Chemogenomics Library 2 (Multiplex)” (2022).

Test system: HEK-293T
Experiment: Multiplex assay against HEK293T
Assay type: toxicity, cell-based
Conditions: human
Method in brief: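 Four dyes were applied at seeding to live cells: Hoechst33342, BioTracker Green Microtubule Cytoskeleton Dye, MitoTracker Red and Annexin V Alexa Fluor 680. Imaging after compound addition used a CQ1 microscope at 37°C and 5% CO2. CellPathfinder machine-learning gating then sorted cells into Hoechst high-intensity objects or normal cells, normal cells into healthy, pyknosed or fragmented nuclei, and pyknosed cells into mitotic or apoptotic, with tubulin, mitochondrial-mass and membrane-permeability phenotypes given as per cents of healthy-nucleus cells.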

[1] = 12 h, 1 µM, compound concentration 1 uM, replicate 1
[2] = 12 h, 1 µM, compound concentration 1 uM, replicate 2
[3] = 12 h, 10 µM, compound concentration 10 uM, replicate 1
[4] = 12 h, 10 µM, compound concentration 10 uM, replicate 2
[5] = 24 h, 1 µM, compound concentration 1 uM, replicate 1
[6] = 24 h, 1 µM, compound concentration 1 uM, replicate 2
[7] = 24 h, 10 µM, compound concentration 10 uM, replicate 1
[8] = 24 h, 10 µM, compound concentration 10 uM, replicate 2
[9] = 48 h, 1 µM, compound concentration 1 uM, replicate 1
[10] = 48 h, 1 µM, compound concentration 1 uM, replicate 2
[11] = 48 h, 10 µM, compound concentration 10 uM, replicate 1
[12] = 48 h, 10 µM, compound concentration 10 uM, replicate 2

COc1cc(C(=O)N2CC[C@@H](O)[C@@H](N)C2)cc2nc(-c3cc4ccccc4n3CC3CC3)n(C)c12.Cl
Population Apoptotic (%) [1]: 48%
Population Fragmented Nuclei (%) [1]: 6%
Population Healthy Nuclei (%) [1]: 79%
Population Hoechst High Intensity Objects (%) [1]: 10%
Population Membrane Permeable-Phenotype (%) [1]: 0%
Population Mitochondria Different-Phenotype (%) [1]: 56%
Population Mitotic Cells (%) [1]: 51%
Population Normal (%) [1]: 89%
Population Pyknosed Nuclei (%) [1]: 13%
Population Tubulin-Different-Phenotype (%) [1]: 52%
Total Cell Count [1]: 398
Population Apoptotic (%) [2]: 70%
Population Fragmented Nuclei (%) [2]: 2%
Population Healthy Nuclei (%) [2]: 77%
Population Hoechst High Intensity Objects (%) [2]: 15%
Population Mitochondria Different-Phenotype (%) [2]: 71%
Population Mitotic Cells (%) [2]: 29%
Population Normal (%) [2]: 84%
Population Pyknosed Nuclei (%) [2]: 20%
Population Tubulin-Different-Phenotype (%) [2]: 37%
Total Cell Count [2]: 281
Population Apoptotic (%) [3]: 71%
Population Fragmented Nuclei (%) [3]: 5%
Population Healthy Nuclei (%) [3]: 66%
Population Hoechst High Intensity Objects (%) [3]: 21%
Population Membrane Permeable-Phenotype (%) [3]: 0%
Population Mitochondria Different-Phenotype (%) [3]: 90%
Population Mitotic Cells (%) [3]: 28%
Population Normal (%) [3]: 78%
Population Pyknosed Nuclei (%) [3]: 28%
Population Tubulin-Different-Phenotype (%) [3]: 79%
Total Cell Count [3]: 260
Population Fragmented Nuclei (%) [4]: 4%
Population Healthy Nuclei (%) [4]: 80%
Population Hoechst High Intensity Objects (%) [4]: 18%
Population Membrane Permeable-Phenotype (%) [4]: 2%
Population Mitochondria Different-Phenotype (%) [4]: 88%
Population Normal (%) [4]: 81%
Population Pyknosed Nuclei (%) [4]: 15%
Population Tubulin-Different-Phenotype (%) [4]: 72%
Total Cell Count [4]: 350
Population Apoptotic (%) [5]: 42%
Population Fragmented Nuclei (%) [5]: 9%
Population Healthy Nuclei (%) [5]: 77%
Population Hoechst High Intensity Objects (%) [5]: 6%
Population Membrane Permeable-Phenotype (%) [5]: 0%
Population Mitochondria Different-Phenotype (%) [5]: 42%
Population Mitotic Cells (%) [5]: 57%
Population Normal (%) [5]: 93%
Population Pyknosed Nuclei (%) [5]: 13%
Population Tubulin-Different-Phenotype (%) [5]: 33%
Total Cell Count [5]: 527
Population Apoptotic (%) [6]: 60%
Population Fragmented Nuclei (%) [6]: 7%
Population Healthy Nuclei (%) [6]: 79%
Population Hoechst High Intensity Objects (%) [6]: 12%
Population Mitochondria Different-Phenotype (%) [6]: 64%
Population Mitotic Cells (%) [6]: 39%
Population Normal (%) [6]: 87%
Population Pyknosed Nuclei (%) [6]: 12%
Population Tubulin-Different-Phenotype (%) [6]: 30%
Total Cell Count [6]: 363
Population Apoptotic (%) [7]: 58%
Population Fragmented Nuclei (%) [7]: 8%
Population Healthy Nuclei (%) [7]: 70%
Population Hoechst High Intensity Objects (%) [7]: 18%
Population Membrane Permeable-Phenotype (%) [7]: 0%
Population Mitochondria Different-Phenotype (%) [7]: 94%
Population Mitotic Cells (%) [7]: 41%
Population Normal (%) [7]: 81%
Population Pyknosed Nuclei (%) [7]: 20%
Population Tubulin-Different-Phenotype (%) [7]: 78%
Total Cell Count [7]: 312
Population Apoptotic (%) [8]: 65%
Population Fragmented Nuclei (%) [8]: 6%
Population Healthy Nuclei (%) [8]: 78%
Population Hoechst High Intensity Objects (%) [8]: 21%
Population Mitochondria Different-Phenotype (%) [8]: 92%
Population Mitotic Cells (%) [8]: 34%
Population Normal (%) [8]: 78%
Population Pyknosed Nuclei (%) [8]: 15%
Population Tubulin-Different-Phenotype (%) [8]: 74%
Total Cell Count [8]: 411
Population Apoptotic (%) [9]: 24%
Population Fragmented Nuclei (%) [9]: 9%
Population Healthy Nuclei (%) [9]: 79%
Population Hoechst High Intensity Objects (%) [9]: 5%
Population Membrane Permeable-Phenotype (%) [9]: 0%
Population Mitochondria Different-Phenotype (%) [9]: 37%
Population Mitotic Cells (%) [9]: 75%
Population Normal (%) [9]: 94%
Population Pyknosed Nuclei (%) [9]: 10%
Population Tubulin-Different-Phenotype (%) [9]: 28%
Total Cell Count [9]: 816
Population Apoptotic (%) [10]: 64%
Population Healthy Nuclei (%) [10]: 80%
Population Hoechst High Intensity Objects (%) [10]: 7%
Population Mitochondria Different-Phenotype (%) [10]: 48%
Population Mitotic Cells (%) [10]: 36%
Population Normal (%) [10]: 92%
Population Tubulin-Different-Phenotype (%) [10]: 22%
Total Cell Count [10]: 520
Population Apoptotic (%) [11]: 76%
Population Fragmented Nuclei (%) [11]: 13%
Population Healthy Nuclei (%) [11]: 68%
Population Hoechst High Intensity Objects (%) [11]: 18%
Population Membrane Permeable-Phenotype (%) [11]: 0%
Population Mitochondria Different-Phenotype (%) [11]: 89%
Population Mitotic Cells (%) [11]: 23%
Population Normal (%) [11]: 81%
Population Pyknosed Nuclei (%) [11]: 17%
Population Tubulin-Different-Phenotype (%) [11]: 81%
Total Cell Count [11]: 386
Population Healthy Nuclei (%) [12]: 75%
Population Hoechst High Intensity Objects (%) [12]: 23%
Population Mitochondria Different-Phenotype (%) [12]: 87%
Population Normal (%) [12]: 76%
Population Pyknosed Nuclei (%) [12]: 10%
Population Tubulin-Different-Phenotype (%) [12]: 74%
Total Cell Count [12]: 467
